Series [1] deals with Receptor-type tyrosine-protein phosphatase F (Homo sapiens, UniProt P10586). Kind of series: Inhibition of human LAR using pNPP as substrate after 5 mins by spectrophotometric plate reader analysis. In short, it runs like this:
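Enzyme preincubated 5 min at 27 °C with serially diluted inhibitor (from DMSO) in imidazole/NaCl buffer pH 7.0 with 0.01% Triton X-100 and 5 mM DTT. Started with pNPP (500 μM in assay) and read at 405 nm for 20 min. The pNPP KM was measured for each enzyme. Ki from nonlinear regression of substrate–velocity curves at several inhibitor levels; at least duplicate.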

Series [2] concerns the target T1, Tyrosine-protein phosphatase non-receptor type 2 (Homo sapiens, UniProt P17706).
T1 sequence (P17706 whole entry): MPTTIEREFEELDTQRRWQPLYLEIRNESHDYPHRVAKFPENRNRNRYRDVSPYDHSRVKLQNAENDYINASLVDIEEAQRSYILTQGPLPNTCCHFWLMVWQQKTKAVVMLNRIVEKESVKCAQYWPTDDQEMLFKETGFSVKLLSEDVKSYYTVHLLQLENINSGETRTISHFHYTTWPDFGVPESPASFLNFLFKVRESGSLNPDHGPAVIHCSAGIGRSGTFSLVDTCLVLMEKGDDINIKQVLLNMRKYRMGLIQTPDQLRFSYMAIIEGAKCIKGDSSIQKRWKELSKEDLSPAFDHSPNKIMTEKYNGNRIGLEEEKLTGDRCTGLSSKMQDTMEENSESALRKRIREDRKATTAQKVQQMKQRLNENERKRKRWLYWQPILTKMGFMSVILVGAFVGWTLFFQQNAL
In words: Inhibition of human TC-PTP using pNPP as substrate after 5 mins by spectrophotometric plate reader analysis. The gist of the method:
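Selectivity assay using the STEP Ki protocol. Enzyme was preincubated 5 min at 27 °C with two- or three-fold inhibitor serial dilutions in DMSO, in imidazole/NaCl buffer at pH 7.0 with 0.01% Triton X-100 and 5 mM DTT. Reaction started with pNPP (500 μM in assay), read continuously at 405 nm for 20 min. Ki came from nonlinear regression of substrate-velocity curves, using this enzyme's pNPP KM; at least duplicate.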

The target of series [3] is T2, Tyrosine-protein phosphatase non-receptor type 5 (Rattus norvegicus) (UniProt P35234).
T2 sequence (whole entry): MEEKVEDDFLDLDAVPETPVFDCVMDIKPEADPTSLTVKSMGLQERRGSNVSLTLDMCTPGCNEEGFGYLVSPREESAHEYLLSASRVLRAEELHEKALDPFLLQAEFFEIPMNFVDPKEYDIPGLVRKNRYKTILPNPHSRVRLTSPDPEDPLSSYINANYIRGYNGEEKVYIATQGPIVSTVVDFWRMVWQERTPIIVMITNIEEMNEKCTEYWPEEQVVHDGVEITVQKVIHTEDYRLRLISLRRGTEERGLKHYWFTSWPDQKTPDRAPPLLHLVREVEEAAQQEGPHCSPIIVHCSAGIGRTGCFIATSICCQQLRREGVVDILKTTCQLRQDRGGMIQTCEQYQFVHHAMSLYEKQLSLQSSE
In words: Inhibition of STEP in Sprague-Dawley rat embryo primary cortical neurons assessed as phosphorylation of GluN2B at 0.1 to 10 uM after 1 hr by Western blot analysis. Conditions: Cerebral cortex neuron. The gist of the method:
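E18 rat cortical neurons were trypsin-dissociated and plated on poly-D-lysine in Neurobasal with 2% B27, then grown 18–21 days at 37 °C. Compound was added at final 0, 0.1, 1 or 10 μM (0.1% DMSO) for 1 h at 37 °C. Cells were lysed in RIPA with protease/phosphatase inhibitors and protein measured by BCA. Phospho and total proteins were blotted by SDS-PAGE, with antibodies overnight at 4 °C and chemiluminescent detection.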
In general terms: In western blotting, separated proteins are transferred to a membrane and probed.

Series [4] deals with T3, Dual specificity protein phosphatase 10 (Homo sapiens, UniProt Q9Y6W6).
T3 sequence (Q9Y6W6 whole entry): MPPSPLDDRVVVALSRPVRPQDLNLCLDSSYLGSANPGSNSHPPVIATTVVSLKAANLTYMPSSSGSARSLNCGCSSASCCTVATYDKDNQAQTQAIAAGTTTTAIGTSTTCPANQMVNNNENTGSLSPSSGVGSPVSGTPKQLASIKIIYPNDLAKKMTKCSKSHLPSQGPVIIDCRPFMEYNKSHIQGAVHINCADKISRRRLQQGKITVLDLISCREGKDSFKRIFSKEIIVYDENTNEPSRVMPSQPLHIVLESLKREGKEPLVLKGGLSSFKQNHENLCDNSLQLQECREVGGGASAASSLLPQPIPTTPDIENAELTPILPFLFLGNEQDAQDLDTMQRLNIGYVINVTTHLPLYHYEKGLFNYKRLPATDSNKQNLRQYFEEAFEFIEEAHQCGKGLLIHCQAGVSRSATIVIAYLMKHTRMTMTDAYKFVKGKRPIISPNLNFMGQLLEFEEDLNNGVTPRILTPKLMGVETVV
In words: Inhibition of human MKP5 using DiFMUP as substrate after 5 mins by spectrophotometric plate reader analysis. The gist of the method:
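The […] substrate was DiFMUP. Buffer was Tris-HCl pH 8.0 with Triton X-100 and 5 mM DTT. Inhibitor was preincubated with enzyme for 5 min at 27 °C before adding substrate. Ki from nonlinear regression of initial-rate substrate–velocity data at several inhibitor concentrations; at least duplicate.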

The species entered for series [5] is Homo sapiens. Kind of series: Selectivity ratio of Ki for human LAR to Ki for human STEP. The gist of the method:
(§1)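 STEP, CD45, LAR and TC-PTP used pNPP (500 μM) in imidazole/NaCl pH 7.0 with Triton X-100, read at 405 nm for 20 min. MKP5 used DiFMUP in Tris-HCl pH 8.0. The enzyme's own pNPP KM was used in analysis; ratio of the Ki values.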

The species entered for series [6] is Homo sapiens. In words: Selectivity ratio of Ki for human MKP5 to Ki for human STEP. The gist of the method:
as §1

The nature of series [7]: Effective permeability of the compound at pH 7.4 by PAMPA. The class given is ADME. The note with it: read-out: Peff.

Active and inactive are the calls of the source. The rule behind the calls is not given here.

Sequence of Receptor-type tyrosine-protein phosphatase F (P10586 whole entry): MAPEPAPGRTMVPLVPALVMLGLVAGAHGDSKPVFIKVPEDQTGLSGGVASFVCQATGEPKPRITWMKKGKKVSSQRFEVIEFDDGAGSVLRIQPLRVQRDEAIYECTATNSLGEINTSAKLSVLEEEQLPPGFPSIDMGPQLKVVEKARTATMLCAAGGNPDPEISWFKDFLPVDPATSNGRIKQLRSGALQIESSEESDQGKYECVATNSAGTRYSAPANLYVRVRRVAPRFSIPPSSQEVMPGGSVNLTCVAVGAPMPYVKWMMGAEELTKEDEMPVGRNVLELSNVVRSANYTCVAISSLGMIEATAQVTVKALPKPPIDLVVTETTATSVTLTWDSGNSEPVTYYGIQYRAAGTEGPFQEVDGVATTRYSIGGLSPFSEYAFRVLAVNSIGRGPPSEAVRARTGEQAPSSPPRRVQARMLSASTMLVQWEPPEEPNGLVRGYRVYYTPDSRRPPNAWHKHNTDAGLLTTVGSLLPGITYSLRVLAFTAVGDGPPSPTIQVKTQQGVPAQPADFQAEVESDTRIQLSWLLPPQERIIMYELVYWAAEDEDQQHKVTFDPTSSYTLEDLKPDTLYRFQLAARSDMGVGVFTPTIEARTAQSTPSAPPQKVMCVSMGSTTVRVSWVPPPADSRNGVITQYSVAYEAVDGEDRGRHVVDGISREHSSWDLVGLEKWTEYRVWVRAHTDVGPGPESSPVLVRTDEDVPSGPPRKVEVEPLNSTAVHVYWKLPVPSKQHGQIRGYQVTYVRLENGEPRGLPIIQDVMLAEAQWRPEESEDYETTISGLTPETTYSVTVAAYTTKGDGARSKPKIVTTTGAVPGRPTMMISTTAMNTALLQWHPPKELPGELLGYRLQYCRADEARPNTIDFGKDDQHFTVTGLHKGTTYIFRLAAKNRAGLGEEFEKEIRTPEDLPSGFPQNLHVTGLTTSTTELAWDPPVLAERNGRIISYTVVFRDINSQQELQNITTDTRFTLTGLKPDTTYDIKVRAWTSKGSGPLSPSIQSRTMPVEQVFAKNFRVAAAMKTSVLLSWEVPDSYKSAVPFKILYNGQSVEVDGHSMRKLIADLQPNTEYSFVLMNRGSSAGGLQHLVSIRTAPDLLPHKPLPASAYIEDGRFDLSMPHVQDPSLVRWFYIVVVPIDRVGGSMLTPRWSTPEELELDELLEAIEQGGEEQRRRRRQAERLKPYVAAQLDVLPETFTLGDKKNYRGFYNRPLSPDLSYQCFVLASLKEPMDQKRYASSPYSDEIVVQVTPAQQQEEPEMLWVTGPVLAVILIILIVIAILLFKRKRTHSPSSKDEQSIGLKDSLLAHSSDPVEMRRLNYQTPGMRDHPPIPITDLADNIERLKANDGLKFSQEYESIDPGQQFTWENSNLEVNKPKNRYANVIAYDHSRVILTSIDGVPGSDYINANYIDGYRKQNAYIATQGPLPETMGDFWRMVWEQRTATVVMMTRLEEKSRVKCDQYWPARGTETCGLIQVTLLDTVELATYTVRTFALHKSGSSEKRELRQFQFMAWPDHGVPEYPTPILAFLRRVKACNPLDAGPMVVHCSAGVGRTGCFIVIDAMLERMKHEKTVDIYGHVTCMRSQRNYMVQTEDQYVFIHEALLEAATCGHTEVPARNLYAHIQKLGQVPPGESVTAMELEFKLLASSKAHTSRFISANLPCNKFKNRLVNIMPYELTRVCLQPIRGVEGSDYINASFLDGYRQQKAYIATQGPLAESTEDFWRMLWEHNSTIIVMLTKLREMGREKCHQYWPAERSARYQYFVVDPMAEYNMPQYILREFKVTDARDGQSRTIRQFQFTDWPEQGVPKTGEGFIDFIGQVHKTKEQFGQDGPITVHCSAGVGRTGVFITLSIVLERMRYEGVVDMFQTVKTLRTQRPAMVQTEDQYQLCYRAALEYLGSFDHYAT

For the compound `O=P(O)(O)[C@H](O)c1ccc(-c2cccc([C@H](O)c3ccc(Cl)c(Cl)c3)c2)cc1`, the Ki in series [1] is 390 µM; in series [2] it was 170 µM; in series [4], above 500 µM. Besides, the inhibition entry in series [3] was “Active”. The Ratio Ki in the series listed under Homo sapiens [5] turned out to be 50.

As for `O=P(O)(O)[C@H](O)c1ccc(-c2cccc([C@@H](O)c3ccc(Cl)c(Cl)c3)c2)cc1`, the Ki is 360 µM in series [1], 164 µM in series [2] and 340 µM in series [4]. Moreover, the results for the Ratio Ki in the series listed under Homo sapiens [6] and in the series listed under Homo sapiens [5] were 41 and 40, respectively. For the same compound, in series [3], the inhibition entry was “Active”. For the same compound, the Papp in series [7] was below 0.1 ×10⁻⁶ cm/s.

In general, Ki refers to the dissociation constant of the complex between target and ligand, obtained from inhibition or displacement.

These data come from ChEMBL document CHEMBL2429849, “Substrate-based fragment identification for the development of selective, nonpeptidic inhibitors of striatal-enriched protein tyrosine phosphatase” (J Med Chem, 2013).
